Measurements as given in PubChem BioAssay AID463169 (The Scripps Research Institute Molecular Screening Center, 2010).

Target: Wee1-like protein kinase (Homo sapiens) (UniProt P30291)
Experiment: blockers of Wee1 turnover via luciferase fusion stabilization, late-stage follow-up, cell-based, HeLa, luminescence, powder samples (AID 463169)
Details: at 0.1 µM, hits give high values
Summary of the method: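 test system = HeLa cells expressing Wee1-luciferase fusion | schedule = transfection 48 h before assay, compound exposure 20 h at 37 °C | signal = luciferase luminescence | measure = average fold change in luminescence relative to DMSO-treated cells | repeats = four replicates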

Chain of Wee1-like protein kinase (Homo sapiens) (P30291 whole entry K328M, the tested form may be a part): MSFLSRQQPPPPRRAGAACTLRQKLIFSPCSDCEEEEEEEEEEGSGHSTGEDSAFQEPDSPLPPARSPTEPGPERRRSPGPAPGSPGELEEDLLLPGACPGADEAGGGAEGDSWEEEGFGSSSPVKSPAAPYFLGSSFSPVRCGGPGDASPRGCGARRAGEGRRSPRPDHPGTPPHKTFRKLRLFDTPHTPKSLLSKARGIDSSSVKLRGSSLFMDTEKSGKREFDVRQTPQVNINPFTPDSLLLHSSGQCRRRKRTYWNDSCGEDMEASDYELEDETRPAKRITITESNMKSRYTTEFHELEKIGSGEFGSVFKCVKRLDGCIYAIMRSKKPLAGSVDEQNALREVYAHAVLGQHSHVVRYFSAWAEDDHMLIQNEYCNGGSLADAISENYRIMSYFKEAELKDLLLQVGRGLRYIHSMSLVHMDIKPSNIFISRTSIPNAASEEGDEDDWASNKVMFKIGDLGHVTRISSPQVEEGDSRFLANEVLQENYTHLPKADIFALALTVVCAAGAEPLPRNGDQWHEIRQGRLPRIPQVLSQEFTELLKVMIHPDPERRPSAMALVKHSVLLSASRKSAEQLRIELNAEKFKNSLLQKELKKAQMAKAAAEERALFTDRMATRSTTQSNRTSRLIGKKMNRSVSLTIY

Structure (SMILES) | fold change
c1ccc2[nH]c(CNc3nc(N4CCOCC4)nc4c3ncn4-c3ccsc3)nc2c1 | 12.9
O=[N+]([O-])c1cccc2[nH]c(CNc3nc(N4CCOCC4)nc4c3ncn4-c3ccsc3)nc12 | 23.3
